Test results published in ChEMBL document CHEMBL3864172, “New Peptidomimetic Boronates for Selective Inhibition of the Chymotrypsin-like Activity of the 26S Proteasome” (ACS Med Chem Lett, 2016).
Calls of active or inactive are those of the source. The calls are words filed in the database; no cut-off is given here.

Legend:
[1] = Inhibition of chymotrypsin like activity of rabbit 20S proteasome using Suc-Leu-Leu-Val-Tyr-AMC as substrate preincubated for 15 mins followed by substrate addition measured after 2 hrs by fluorescence-based assay; design: species or system Oryctolagus cuniculus
[2] = Inhibition of trypsin like activity of rabbit 20S proteasome using Bz-Val-Gly-Arg-AMC as substrate preincubated for 15 mins followed by substrate addition measured after 2 hrs by fluorescence-based assay; design: species or system Oryctolagus cuniculus
[3] = Inhibition of caspase like activity of rabbit 20S proteasome using Ac-nLPnLD-AMC as substrate preincubated for 15 mins followed by substrate addition measured after 2 hrs by fluorescence-based assay; design: species or system Oryctolagus cuniculus
[4] = Inhibition of bovine alpha chymotrypsin using Ala-Ala-Phe-7-AMC as substrate measured for 10 mins by spectrophotometric analysis; design: species or system Bos taurus
Summary of the method: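 Enzyme was bovine α-chymotrypsin. Compounds were tested up to a top concentration of 25000 nM. Ki values are the mean of three separate experiments, with variation between experiments below ±10%.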

[5] = (§1) Cytotoxicity against human WE68 cells harboring wild type p53 assessed as reduction in cell viability after 48 hrs by 7AAD-staining based FACS analysis; assay type: functional; settings: WE68, 48 h, read-out: LD50 (the source's name)
Summary of the method: (§2)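 Cells were exposed for 48 h to compound titrations from 0 to 5000 nM. Cell death was read out by 7AAD staining, and the LD50 was taken from dose-response curves. n=3.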

[6] = (§3) Cytotoxicity against human RD-ES cells harboring p53 mutant assessed as reduction in cell viability after 48 hrs by 7AAD-staining based FACS analysis; assay type: functional; settings: read-out: LD50 (the source's name); summary of the method: as §2
[7] = (§4) Cytotoxicity against human KGN cells harboring wild type p53 assessed as reduction in cell viability after 48 hrs by 7AAD-staining based FACS analysis; assay type: functional; settings: read-out: LD50 (the source's name); summary of the method: as §2
[8] = (§5) Cytotoxicity against p53 deficient human SKOV3 cells assessed as reduction in cell viability after 48 hrs by 7AAD-staining based FACS analysis; assay type: functional; settings: SK-OV-3, 48 h, read-out: LD50 (the source's name); summary of the method: as §2
[9] = (§6) Cytotoxicity against human MCF7 cells harboring wild type p53 assessed as reduction in cell viability after 48 hrs by 7AAD-staining based FACS analysis; assay type: functional; settings: MCF7, 48 h, read-out: LD50 (the source's name); summary of the method: as §2
[10] = (§7) Cytotoxicity against human MDA-MB-468 cells harboring mutant p53 assessed as reduction in cell viability after 48 hrs by 7AAD-staining based FACS analysis; assay type: functional; settings: MDA-MB-468, 48 h, read-out: LD50 (the source's name); summary of the method: as §2
[11] = (§8) Cytotoxicity against human U266 cells harboring mutant p53 assessed as reduction in cell viability after 48 hrs by 7AAD-staining based FACS analysis; assay type: functional; settings: U-266, 48 h, read-out: LD50 (the source's name); summary of the method: as §2
[12] = Cytotoxicity against human MCF10A cells harboring wild type p53 assessed as reduction in cell viability after 48 hrs by 7AAD-staining based FACS analysis; assay type: toxicity, MCF-10A; settings: for CC50 at 48 h: MCF10A cells harboring wild type p53, read-out: LD50; for Activity: mcf-10a, 48 h; summary of the method: as §2
[13] = Cytotoxicity against human IMR90 cells harboring wild type p53 assessed as reduction in cell viability after 48 hrs by 7AAD-staining based FACS analysis; assay type: toxicity, IMR-90; settings: for CC50 at 48 h: IMR90 cells harboring wild type p53, read-out: LD50; for Activity: imr-90, 48 h; summary of the method: as §2
[14] = Cytotoxicity against HNDF cells harboring wild type p53 assessed as reduction in cell viability after 48 hrs by 7AAD-staining based FACS analysis; assay type: toxicity; settings: human; for CC50 at 48 h: HNDF cells harboring wild type p53, read-out: LD50; for Activity: hndf, 48 h; summary of the method: as §2
[15] = Cytotoxicity against human LCL cells harboring wild type p53 assessed as reduction in cell viability after 48 hrs by 7AAD-staining based FACS analysis; assay type: toxicity; settings: for CC50 at 48 h: LCL cells harboring wild type p53, read-out: LD50; for Activity: lcl, 48 h; summary of the method: as §2
MDA-MB-468 [16] = experiment: Inhibition of 26S proteasome in human MDA-MB-468 cells assessed as accumulation of high molecular weight polyubiquitin-conjugated proteins at 35 nM after 4 hrs by Western blot analysis; assay type: cell-based
MCF7 [17] = experiment: Inhibition of 26S proteasome in human MCF7 cells assessed as accumulation of high molecular weight polyubiquitin-conjugated proteins at 35 nM after 4 hrs by Western blot analysis; assay type: cell-based
[18] = Terminal half life in human plasma at 20 mg/m2 iv, administered for 2 to 10 mins after dexamethasone addition by LC-MS/MS analysis; assay type: ADME, cell-free; settings: read-out: beta t1/2
[19] = molecular target: T1, Proteasome subunit beta type-8 (Mus musculus, UniProt P28063); experiment: Inhibition of chymotrypsin like activity of mouse spleen 20S proteasome beta5i subunit using Suc-Leu-Leu-Val-Tyr-AMC as substrate preincubated for 15 mins followed by substrate addition measured after 2 hrs by fluorescence-based assay
T1 sequence (P28063 whole entry): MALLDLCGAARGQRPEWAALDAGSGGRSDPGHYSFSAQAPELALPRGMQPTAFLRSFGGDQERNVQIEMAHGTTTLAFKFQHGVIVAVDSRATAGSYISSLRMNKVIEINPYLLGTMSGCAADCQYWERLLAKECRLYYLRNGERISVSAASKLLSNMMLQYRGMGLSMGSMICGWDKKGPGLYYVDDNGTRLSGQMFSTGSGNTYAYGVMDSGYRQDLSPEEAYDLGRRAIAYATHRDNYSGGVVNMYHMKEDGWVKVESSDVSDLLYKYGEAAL

[20] = (§9) Cytotoxicity against human NCI-H929 cells harboring wild type p53 assessed as reduction in cell viability after 48 hrs by 7AAD-staining based FACS analysis; assay type: functional; settings: NCI-H929, 48 h, read-out: LD50 (the source's name); summary of the method: as §2
Oryctolagus cuniculus = organism: Oryctolagus cuniculus; experiment: Selectivity ratio of IC50 for caspase like activity of rabbit 20S proteasome to IC50 for chymotrypsin like activity of rabbit 20S proteasome
WE68 = experiment: as §1; assay type: functional; summary of the method: as §2
RD-ES = experiment: as §3; assay type: functional; summary of the method: as §2
KGN = experiment: as §4; assay type: functional; summary of the method: as §2
SK-OV-3 = experiment: as §5; assay type: functional; summary of the method: as §2
MCF7 [21] = experiment: as §6; assay type: functional; summary of the method: as §2
MDA-MB-468 [22] = experiment: as §7; assay type: functional; summary of the method: as §2
NCI-H929 = experiment: as §9; assay type: functional; summary of the method: as §2
U-266 [23] = experiment: as §8; assay type: functional; summary of the method: as §2
U-266 [24] = experiment: Selectivity ratio of LD50 for human U266 cells to LD50 for human NCI-H929 cells; assay type: functional
[25] = Selectivity ratio of LD50 for human SKOV3 cells to LD50 for human KGN cells; assay type: functional
[26] = Inhibition of chymotrypsin like activity of rabbit 20S proteasome using Suc-LLVY-AMC as substrate preincubated for 15 mins followed by substrate addition measured after 2 hrs by microplate-fluorometric analysis; design: species or system Oryctolagus cuniculus

SMILES | IC50 [1] [nM] | IC50 [2] [nM] | IC50 [3] [nM] | Ki [4] [nM] | CC50 [5] [nM] | CC50 [6] [nM] | CC50 [7] [nM] | CC50 [8] [nM] | CC50 [9] [nM] | CC50 [10] [nM] | CC50 [11] [nM] | CC50 at 48 h [12] [nM] | CC50 at 48 h [13] [nM] | CC50 at 48 h [14] [nM] | CC50 at 48 h [15] [nM] | polyubiquitin accumulation (active/inactive) (MDA-MB-468 [16]) | Polyubiquitin-conjugate accumulation (MCF7 [17]) | IC50 [19] [nM] | CC50 [20] [nM] | Ratio IC50 (Oryctolagus cuniculus) | other results
CC(C)C[C@H](NC(=O)[C@H](CCc1ccccc1)NC(=O)CN1CCOCC1)C(=O)N[C@@H](Cc1ccccc1)C(=O)N[C@@H](CC(C)C)C(=O)[C@@]1(C)CO1 [CARFILZOMIB] | 23.1 | > 25000 | > 25000 | > 25000 | 80 | 43 | 450 | 320 | 4500 | 330 | 60 | 320 | 130 | 350 | 30 | Active | Active |  |  |  | half-life [18]: 5 to 20 min
CC(C)C[C@H](NC(=O)[C@H](Cc1ccccc1)NC(=O)c1cnccn1)B(O)O [BORTEZOMIB] | 34.6 | > 25000 | 108 | 1820 | 100 | 40 | 180 | 1600 | 9800 | 37 | 18 | 1500 | 130 | 480 | 20 | Active | Active | 16.8 | 6.6 |  | 
C=CCOc1ccc(CCC(=O)c2ccc(C(=O)N[C@@H](Cc3ccc(OCC=C)cc3)C(=O)N[C@@H](Cc3ccccc3)B3O[C@@H]4C[C@@H]5C[C@@H](C5(C)C)[C@]4(C)O3)[nH]2)cc1 | 104 | > 25000 | 3340 | 1310 |  |  |  |  |  |  |  |  |  |  |  |  |  | 113 |  | 32.1 | 
CC[C@H](C)[C@H](NC(=O)[C@H](CCCCN=[N+]=[N-])NC(=O)OCc1ccccc1)C(=O)N[C@@H](Cc1ccccc1)B1O[C@@H]2C[C@@H]3C[C@@H](C3(C)C)[C@]2(C)O1 | 21 | > 25000 | 2450 | 7130 | 14 | 33 | 48 | 46 | 79 | 24 | 14 | 1250 | 8 | 60 |  |  |  | 13.8 | 12 | 117 | Activity (WE68): Dose-dependent effect; Activity (RD-ES): Dose-dependent effect; Activity (KGN): Dose-dependent effect; Activity (SK-OV-3): Dose-dependent effect; Activity (MCF7 [21]): Dose-dependent effect; Activity (MDA-MB-468 [22]): Dose-dependent effect; Activity (NCI-H929): Dose-dependent effect; Activity (U-266 [23]): Dose-dependent effect; Activity [12]: Dose-dependent effect; Activity [13]: Dose-dependent effect; Activity [14]: Dose-dependent effect; Activity [15]: Dose-dependent effect
CC[C@H](C)[C@H](NC(=O)[C@H](CCCCN=[N+]=[N-])NC(=O)OCc1ccccc1)C(=O)N[C@@H](CC(C)C)B1O[C@@H]2C[C@@H]3C[C@@H](C3(C)C)[C@]2(C)O1 | 14.1 | > 25000 | 1600 | > 25000 | 35 | 35 | 65 | 370 | 1500 | 30 | 15 | 5000 | 200 | 500 | 30 | Active | Active | 118 | 6.4 | 113 | Activity (WE68): Dose-dependent effect; Activity (RD-ES): Dose-dependent effect; Activity (KGN): Dose-dependent effect; Activity (SK-OV-3): Dose-dependent effect; Activity (MCF7 [21]): Dose-dependent effect; Activity (MDA-MB-468 [22]): Dose-dependent effect; Activity (NCI-H929): Dose-dependent effect; Activity (U-266 [23]): Dose-dependent effect; Activity [12]: Dose-dependent effect; Activity [13]: Dose-dependent effect; Activity [14]: Dose-dependent effect; Activity [15]: Dose-dependent effect; Selectivity ratio (U-266 [24]): 2; Selectivity ratio [25]: 5
C#CCOc1ccc(C[C@@H](C=O)NC(=O)[C@@H](NC(=O)[C@H](CCCCN=[N+]=[N-])NC(=O)OCc2ccccc2)[C@H](C)CC)cc1 |  |  |  |  |  |  |  |  |  |  |  |  |  |  |  |  |  |  |  |  | IC50 [26]: 21 nM
C=CCOc1ccc(CCC(=O)c2ccc(C(=O)N[C@@H](Cc3ccc(OCC=C)cc3)C(=O)N[C@@H](CC(C)C)B3O[C@@H]4C[C@@H]5C[C@@H](C5(C)C)[C@]4(C)O3)[nH]2)cc1 | 20.9 | > 25000 | 4180 | > 25000 | 65 | 65 | 180 | 1500 | 3000 | 50 | 29 | 9000 | 150 | 1080 | 90 | Active | Active | 483 | 9 | 200 | Activity (WE68): Dose-dependent effect; Activity (RD-ES): Dose-dependent effect; Activity (KGN): Dose-dependent effect; Activity (SK-OV-3): Dose-dependent effect; Activity (MCF7 [21]): Dose-dependent effect; Activity (MDA-MB-468 [22]): Dose-dependent effect; Activity (NCI-H929): Dose-dependent effect; Activity (U-266 [23]): Dose-dependent effect; Activity [12]: Dose-dependent effect; Activity [13]: Dose-dependent effect; Activity [14]: Dose-dependent effect; Activity [15]: Dose-dependent effect; Selectivity ratio (U-266 [24]): 2; Selectivity ratio [25]: 5
